Assay results collected from several papers.
Compare with care: the assays were run in different laboratories.
Effect on: cell growth or viability

Structure (SMILES) | cell line | test | setting | viability [%]
CCOC(=O)c1nn(-c2cccc(Cl)c2)/c(=N/N=C(\C)c2ccc(NC(=O)c3ccccc3)cc2)s1 | HepG2 | MTT | 10 µM | 3
CC(C)(C)c1cnc(CSc2cnc(NC(=O)C3CCN(CCCCCCCSc4cccc5c4C(=O)N(C4CCC(=O)NC4=O)C5=O)CC3)s2)o1 (stereo not shown) | HH | CCK-8 | 10 nM | 99.5
O=C(C=Cc1ccccc1)Nc1ccc(Oc2nnc(-c3ccc(Cl)cc3)c3ccccc23)cc1 | HepG2 | MTT | 5 µM, 24 h | 2.49
CC(=O)c1nn(-c2ccccc2Cl)/c(=N/N=C(\C)c2ccc(NC(=O)c3ccccc3)cc2)s1 | HepG2 | MTT | 78 nM | 71.7
CC(=NNC(=O)COc1ccc2c(C)c(Cc3ccccc3)c(=O)oc2c1C)c1ccc(Br)cc1 | HepG2 | MTT | 1.6 µg/mL | 54.8
CC(C)(C)c1cnc(CSc2cnc(NC(=O)C3CCN(CCCCCCCCSc4cccc5c4C(=O)N(C4CCC(=O)NC4=O)C5=O)CC3)s2)o1 (stereo not shown) | HH | CCK-8 | 0.5 µM | 0
CC(=O)c1nn(-c2ccc(C)cc2)/c(=N/N=C(\C)c2ccc(NC(=O)c3ccccc3)cc2)s1 | HepG2 | MTT | 10 µM | 6.81
CC(=NNC(=O)c1ccccc1)c1ccc(Nc2nnc(-c3ccc(Cl)cc3)c3ccccc23)cc1 | HepG2 | MTT | 0.625 µM, 24 h | 48.7
CC(C)(C)c1cnc(CSc2cnc(NC(=O)C3CCN(CCCCCSc4cccc5c4CN(C4CCC(=O)NC4=O)C5=O)CC3)s2)o1 (stereo not shown) | HH | CCK-8 | 10 nM | 93.5
CC(=NNC(=O)c1ccccc1Cl)c1ccc(Nc2nnc(-c3ccc(Cl)cc3)c3ccccc23)cc1 | HepG2 | MTT | 2.5 µM, 24 h | 4.78
CC(C)(C)c1cnc(CSc2cnc(NC(=O)C3CCN(CCCCSc4cccc5c4C(=O)N(C4CCC(=O)NC4=O)C5=O)CC3)s2)o1 (stereo not shown) | HH | CCK-8 | 0.5 µM | 0
CC(=NNC(=O)c1ccccc1Br)c1ccc(Nc2nnc(-c3ccc(Cl)cc3)c3ccccc23)cc1 | HepG2 | MTT | 0.312 µM, 24 h | 85.4
CC(=O)Nc1ccc(/C(C)=N/N=c2\sc(C(C)=O)nn2-c2ccc(C)cc2)cc1 | HepG2 | MTT | 2.5 µM | 99.4
